Test results taken from paper PMC3148296 (Molecular pharmaceutics, 2011).

Legend:
4T1 tumors = experiment: In vivo photosensitizing; set-up: species or system BALB/c mice; conditions: 10 mice/group
Outline: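 BALB/c mice received 1 × 10⁶ 4T1 cells s.c. in 50 μL PBS at the right shoulder. Treatment began at a mean tumor volume of 62.5 mm³ (50–70). Test compound given i.v. Unanesthetized, restrained mice were irradiated at 665 nm (1 cm² spot, 135 J/cm², 75 mW/cm²). Mice were checked daily for regrowth; volume = (L × W²)/2; mice euthanized at 400 mm³.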

[1] = tested on: 4T1 cells (αvβ3 positive); experiment: In vitro photosensitizing; format: cell-based, Mouse; conditions: 4T1, 2 h incubation, 665 nm light 0-2 J/cm2, MTT 48 h later
Outline: (§1)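 Cells kept at 37°C in 5% CO₂ in medium with 10% FBS (4T1: RPMI-1640; A431: DMEM high glucose). Plated at 3000 cells/well and allowed to attach for 3 h. Test compound added at variable concentrations for 2 h in the dark, then replaced with drug-free medium. Irradiated with a 665 nm dye laser at 3.2 mW/cm². After 48 h in the dark: MTT for 4 h, DMSO, A570. Survival given as % of dark control; mean of 3 experiments, 6 wells each, SD.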

4T1 cells = experiment: In vitro cell uptake by flow cytometry; format: cell-based, Mouse; conditions: 4T1, 2 h post incubation
[2] = tested on: A431 cells (αvβ3 negative); experiment: In vitro photosensitizing; format: cell-based, Human; conditions: A431, 2 h incubation, 665 nm light 0-2 J/cm2, MTT 48 h later
Outline: as §1

U87 cells = experiment: In vitro cell uptake by flow cytometry; format: cell-based, Human
Solubility in solvents = format: physicochemical
[3] = 0.25 μmol/kg, light at 24 h post injection

| Substance | tumor cure at day 60 (4T1 tumors; [3]) | tumor cure at day 60 (4T1 tumors; 0.47 μmol/kg, light at 4 h post injection) | mice tumor-free on day 60 (4T1 tumors; light at 24 h post injection, Figure 7B) | mice tumor-free on day 60 (4T1 tumors; light at 2 h post injection, Figure 7A) | in vitro PDT efficacy among HPPH and conjugates 7, 8, 10 [1] | cell uptake compared with HPPH (4T1 cells) | in vitro phototoxicity compared to HPPH [2] | cell uptake among conjugates 7, 8 and 10 (U87 cells; U87, 400 nM and 800 nM, 2 h and 4 h post-incubation, flow cytometry) | cell uptake at 4 h versus 2 h incubation (U87 cells; U87, Figure S10) | dissolution in common polar solvents (Solubility in solvents) | solubility in DMSO (Solubility in solvents) |
| --- | --- | --- | --- | --- | --- | --- | --- | --- | --- | --- | --- |
| 3-(1′-hexyloxyethyl)-3-devinylpyropheophorbide-a [HPPH] | did not produce any cures | no cures | 4/10 |  |  |  |  |  |  |  |  |
| 3-devinyl-3-{1′-(hexyloxy)ethyl}pyropheophorbide-a–cyclo(RGDfK) conjugate [conjugate 7] | did not produce any cures |  |  | 8/10 | most effective | comparable | less effective | highest uptake | significantly more at 4h |  |  |
| HPPH–cyclo(RGDfK) conjugate [conjugate 8] |  |  |  |  |  |  |  |  |  | unsuccessful | partly soluble |
